The test system of one test is cardiac trabeculae. Briefly: Calcium sensitivity of force generation in isolated cardiac trabeculae. Conditions: 20 μM compound. It is filed as cell-based, rat. An outline of the steps:
(§1)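 Four male Sprague Dawley rats (7–9 months); cardiac trabeculae (n=10) and soleus fibers (n=10), soleus fibers typed slow by SDS-PAGE. Force measured in activating solutions of graded pCa, first without then with 20 μM test compound. pCa50 taken from force–pCa curve fits, and the with/without difference was analysed per preparation by paired Student's t-test. Maximal force was the mean of pCa 4.0 activations (every third; n=6), without then with compound.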

In test [1] the test system is slow skeletal muscle (soleus) fibers. Briefly: Calcium sensitivity of force generation in slow skeletal muscle. It is filed as cell-based, rat. As to conditions: 20 μM compound. An outline of the steps:
as §1

The target in test [2] is hydrophobic patch of cNTnC in the presence of cTnIsp. As to conditions: cited from earlier work.

The structures appear in SMILES notation. Read-outs that look alike come from different tables or passages of the source.

As for `O=C(CSc1nc(-c2ccccc2)c(-c2ccccc2)[nH]1)Nc1nccs1` [Compound 7930079, 2-[(4,5-diphenyl-1H-imidazol-2-yl)thio]-N-1,3-thiazol-2-ylacetamide], the “decrease in average maximal force” value with cardiac trabeculae (pCa 4.0, cardiac trabeculae, P=0.001) is 8%. The “shift of force/pCa curve to higher sensitivity (ΔpCa50)” value with cardiac trabeculae (rat cardiac trabeculae, n=10, P<.01) is listed as 0.05 ± 0.04 pCa unit; in test [1] (rat slow fibers, n=10, P<.01), 0.20 ± 0.03 pCa unit. For the same compound, the “effect on average maximal force generation” value in test [1] (pCa 4.0, slow fibers, P=0.39) was “no effect”. For the same compound, the Kd in test [2] (read-out: apparent experimental binding affinity) is 1.45 ± 0.09 µM.
For `CN1CCN(CCCN2c3ccccc3Sc3ccc(C(F)(F)F)cc32)CC1` [TFP, trifluoperazine], the Kd in test [2] was 110 ± 20 µM.
On to `CC(C)COCC(CN(Cc1ccccc1)c1ccccc1)N1CCCC1` (centres unmarked) [bepridil], for which the Kd in test [2] is 380 ± 60 µM.
For `C[C@@H]1CC(=O)NN=C1c1ccc(NN=C(C#N)C#N)cc1` [levosimendan], the Kd in test [2] is ~700 µM.
